ChEMBL document CHEMBL3259753, “Synthesis, structure-activity relationships and biological evaluation of dehydroandrographolide and andrographolide derivatives as novel anti-hepatitis B virus agents” (Bioorg Med Chem Lett, 2014)

How the values were obtained:
[1] = Cytotoxicity against human HepG2.2.15 cells by MTT assay; format: cell-based, HepG2 2.2.15
Hepatitis B virus [2] = assay: Antiviral activity against HBV infected in human HepG2.2.15 cells assessed as inhibition of hepatitis B surface antigen secretion by ELISA; format: functional, organism-based; conditions: HepG2 2.2.15
[3] = Selectivity index, ratio of CC50 for human HepG2.2.15 cells to IC50 for HBV infected in human HepG2.2.15 cells assessed as inhibition of hepatitis B surface antigen secretion; format: functional
Hepatitis B virus [4] = assay: Antiviral activity against HBV infected in human HepG2.2.15 cells assessed as inhibition of hepatitis B e antigen secretion by ELISA; format: functional, organism-based; conditions: HepG2 2.2.15
[5] = Selectivity index, ratio of CC50 for human HepG2.2.15 cells to IC50 for HBV infected in human HepG2.2.15 cells assessed as inhibition of hepatitis B e antigen secretion; format: functional
Hepatitis B virus [6] = assay: Antiviral activity against HBV infected in human HepG2.2.15 cells assessed as inhibition of DNA replication; format: functional, organism-based; conditions: HepG2 2.2.15
[7] = Selectivity index, ratio of CC50 for human HepG2.2.15 cells to IC50 for HBV infected in human HepG2.2.15 cells assessed as inhibition of DNA replication; format: functional
[8] = Octanol-water partition coefficient, log P of the compound at 30 degC by HPLC analysis; format: physicochemical
Summary of the method: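 Shake-flask method: solutes equilibrated between octanol and water. Compound concentration in the octanol phase determined by HPLC. LogP determined at 30 °C.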

IC50 (Hepatitis B virus [2]) [µM] | IC50 (Hepatitis B virus [4]) [µM] | IC50 (Hepatitis B virus [6]) [µM] | logP ([8]; read-out: logP) | logP [8] | SMILES | CC50 [1] [µM] | Ratio CC50/IC50 [3] | Ratio CC50/IC50 [5] | Ratio CC50/IC50 [7]
74 | 860 | 154 |  |  | C=C1CC[C@@H]2[C@](C)(CO)[C@H](O)CC[C@@]2(C)[C@@H]1/C=C/C1=CC(CO)(CO)OC1=O | 954 | 13 | 1.1 | 6.2
19.2 | 77.5 | 9.3 |  |  | C=C1CC[C@@H]2[C@](C)(COC(=O)c3ccco3)[C@H](O)CC[C@@]2(C)[C@@H]1/C=C/C1=CCOC1=O | 92 | 4.6 | 1.2 | 9.9
18 | 28.9 | 14.6 |  |  | C=C1CC[C@@H]2[C@](C)(COC(=O)/C=C/c3ccccc3)[C@H](O)CC[C@@]2(C)[C@@H]1/C=C/C1=CCOC1=O | 183 | 10.2 | 6.3 | 15.5
1450 | 822 | 185 |  |  | C=C1CC[C@@H]2[C@](C)(COC(=O)c3cccs3)[C@H](OC(=O)c3cccs3)CC[C@@]2(C)[C@@H]1/C=C/C1=CCOC1=O | > 1540 | >1 | >1.8 | >8.3
121 | 19.7 | 23.5 |  |  | C=C1CC[C@@H]2[C@](C)(COC(=O)c3cccs3)[C@H](O)CC[C@@]2(C)[C@@H]1C/C=C1\C=COC1=O | 2470 | 20.3 | 125 | 104.9
280 | 289 | 44.1 |  |  | C=C1CC[C@@H]2[C@](C)(COC(C)=O)[C@H](O)CC[C@@]2(C)[C@@H]1C/C=C1\C=COC1=O | 334 | 1.2 | 1.1 | 7.6
 | 201 | 10.3 | 1.78 |  | C=C1CC[C@@H]2[C@](C)(COC(=O)/C=C/c3cc(OC)c(OC)c(OC)c3)[C@H](O)CC[C@@]2(C)[C@@H]1/C=C/C1=CCOC1=O | > 1710 |  | >8.5 | >165.1
162 | 29.2 | 22.1 |  |  | C=C1CC[C@@H]2[C@](C)(COC(=O)c3cccs3)[C@H](O)CC[C@@]2(C)[C@@H]1/C=C/C1=CCOC1=O | 557 | 3.4 | 19.1 | 25.2
251 | 260 | 39.6 |  |  | C=C1CC[C@@H]2[C@](C)(COC(C)=O)[C@H](OC(C)=O)CC[C@@]2(C)[C@@H]1C/C=C1\C=COC1=O | 297 | 1.2 | 1.1 | 7.6
 |  | 54.1 | 0.52 |  | C=C1CC[C@@H]2[C@](C)(CO)[C@H](O)CC[C@@]2(C)[C@@H]1C/C=C1/C(=O)OC[C@H]1O [ANDROGRAPHOLIDE] | 198 |  |  | 3.7
 |  | 22.6 |  | 1.44 | C=C1CC[C@@H]2[C@](C)(CO)[C@H](O)CC[C@@]2(C)[C@@H]1/C=C/C1=CCOC1=O | 197 |  |  | 8.7
40 | 63.5 | 22.1 |  |  | C=C1CC[C@@H]2[C@](C)(COC(=O)c3cccnc3)[C@H](O)CC[C@@]2(C)[C@@H]1/C=C/C1=CCOC1=O | 113 | 2.8 | 1.8 | 5.1
318 | 241 | 44.4 |  |  | C=C1CC[C@@H]2[C@](C)(CO)[C@H](OC(C)=O)CC[C@@]2(C)[C@@H]1C/C=C1\C=COC1=O | 872 | 2.7 | 3.6 | 19.6
